{"data": "Assay results pooled from the literature"}
{"SMILES": "N#Cc1[nH]nnc1-c1cc(Cl)cc(/C=C/c2cccc(C(F)(F)F)c2)c1", "system": "male Sprague-Dawley rat, plasma", "conditions": "oral, 10 mg/kg", "Tmax [min]": 318}
{"SMILES": "Cc1cc(Nc2ccc(C(F)(F)F)nc2)n2nc(C(C)(F)F)nc2n1", "system": "rat, plasma", "conditions": "oral, 200 mg/kg", "Tmax [min]": 720}
{"SMILES": "Cl.Clc1ccc2c(c1)nc(N1CCNCC1)n2Cc1ccccc1", "system": "rat, plasma", "conditions": "oral, 5 mg/kg", "Tmax [min]": 4.8}
{"SMILES": "N#Cc1ccc(Nc2nc(N)cc(Oc3c(F)cc(-c4ccc(C#N)cc4)cc3F)n2)cc1", "system": "Sprague-Dawley rat, plasma", "conditions": "intravenous, 1 mg/kg", "Tmax [min]": 4.8}
{"SMILES": "CCOC(=O)[C@@]12C[C@@H]1[C@@H](n1ccc3c(NC)nc(C#Cc4ccc(Cl)s4)nc31)[C@H](O)[C@@H]2O", "system": "male Sprague-Dawley rat, plasma", "conditions": "oral, 10 mg/kg", "Tmax [min]": 70.2}
{"SMILES": "COc1nc(-c2cc(C)c(N[C@@H](C)c3cc(F)cc(F)c3)nn2)ccc1-n1cnc(C)c1", "system": "male Sprague-Dawley rat, plasma", "conditions": "intravenous, 1 mg/kg, single dose", "Tmax [min]": 4.98}
{"SMILES": "C=CC(=O)N1CC2CC(n3nc(-c4ccc(C(=O)Nc5ccccn5)cc4)c4c(N)ncnc43)CC2C1 (stereo not shown)", "system": "male Wistar rat, plasma", "conditions": "oral, 3 mg/kg", "Tmax [min]": 15}
{"SMILES": "C[C@H](Nc1ncnc2[nH]cnc12)c1cc2cccc(Cl)c2c(=O)n1-c1ccccc1", "system": "male Wistar rat, plasma", "conditions": "oral, 25 mg/kg, single dose", "Tmax [min]": 120}
{"SMILES": "CCc1nc(C(N)=O)c(Nc2ccc(N3CCC(N4CCN(C)CC4)CC3)c(OC)c2)nc1NC1CCOCC1", "system": "male Sprague-Dawley rat, plasma", "conditions": "oral, 10 mg/kg", "Tmax [min]": 660}
{"SMILES": "CNCc1cc(-c2ccccc2F)n(S(=O)(=O)c2cccnc2)c1", "system": "Sprague-Dawley rat, plasma", "conditions": "oral, 10 mg/kg", "Tmax [min]": "~66"}
{"SMILES": "CC[C@H](C)[C@H](NC(=O)[C@H](Cc1ccccc1)NC(=O)[C@H](CCC(=O)O)NC(=O)[C@H](CCCNC(=N)N)NC(=O)[C@H](C)NC(=O)[C@H](C)NC(=O)[C@H](CCC(N)=O)NC(=O)[C@H](CCC(=O)O)NC(=O)[C@H](CCC(=O)O)NC(=O)[C@H](CC(C)C)NC(=O)[C@H](Cc1ccc(O)cc1)NC(=O)[C@H](CO)NC(=O)[C@H](CO)NC(=O)[C@@H](NC(=O)[C@H](CC(=O)O)NC(=O)[C@H](CO)NC(=O)[C@@H](NC(=O)[C@H](Cc1ccccc1)NC(=O)[C@@H](NC(=O)CNC(=O)[C@H](CCC(=O)O)NC(=O)[C@H](C)NC(=O)CCc1c[nH]cn1)[C@@H](C)O)[C@@H](C)O)C(C)C)C(=O)N[C@@H](C)C(=O)N[C@@H](Cc1c[nH]c2ccccc12)C(=O)N[C@@H](CC(C)C)C(=O)N[C@H](C(=O)N[C@@H](CCCNC(=N)N)C(=O)NCC(=O)N[C@@H](CCCNC(=N)N)C(=O)N[C@@H](CCCCNC(=O)COCCOCCNC(=O)COCCOCCNC(=O)CC[C@H](NC(=O)CCCCCCCCCCCCCCCCC(=O)O)C(=O)O)C(=O)O)C(C)C", "system": "rat, plasma", "conditions": "subcutaneous, 20 nmol/kg", "Tmax [min]": 600}
{"SMILES": "N#Cc1[nH]nnc1-c1cccc(-c2cc(F)cc(C(F)(F)F)c2)c1", "system": "male Sprague-Dawley rat, plasma", "conditions": "oral, 10 mg/kg", "Tmax [min]": 48}
{"SMILES": "CC(C)OC(=O)NC1CCN(Cc2cc(Cl)c3cccnc3c2O)CC1", "system": "rat, blood", "conditions": "intraperitoneal, 30 mg/kg", "Tmax [min]": 180}
{"SMILES": "CCc1cc(C(=O)NC)c2nccc(N3CCc4c(cc(Cn5ccnc5)cc4-c4cn(C)nc4C(F)(F)F)C3=O)c2c1", "system": "male Sprague-Dawley rat, plasma", "conditions": "oral, 50 mg/kg, single dose", "Tmax [min]": 48}
{"SMILES": "O=C(Nc1cc(F)c(F)c(F)c1)c1ccc(F)c(S(=O)(=O)NCc2cccc(B(O)O)c2)c1", "system": "male Sprague-Dawley rat, plasma", "conditions": "intravenous, 2 mg/kg", "Tmax [min]": 4.8}
{"SMILES": "Cc1c(-c2ccccc2)cccc1N1C(=O)c2cc(CN[C@H](C(=O)O)C(C)O)c(OCc3cccc(C#N)c3)cc2C1=O (stereo partly shown)", "system": "Sprague-Dawley rat, plasma", "conditions": "oral, 50 mg/kg", "Tmax [min]": 31.8}
